{"source": "ChEMBL document CHEMBL4118144", "about": "“Design, Synthesis, and Testing of Potent, Selective Hepsin Inhibitors via Application of an Automated Closed-Loop Optimization Platform” (J Med Chem, 2018)", "key": {"[1]": {"assay": "Chromatographic hydrophobicity index, log D of the compound at pH 7 by HPLC/UV analysis", "format": "physicochemical", "conditions": "buffer"}, "[2]": {"tested_on": "Serine protease hepsin (Homo sapiens), P05981 [D161E,R162K]", "sequence (P05981 whole entry D161E/R162K)": "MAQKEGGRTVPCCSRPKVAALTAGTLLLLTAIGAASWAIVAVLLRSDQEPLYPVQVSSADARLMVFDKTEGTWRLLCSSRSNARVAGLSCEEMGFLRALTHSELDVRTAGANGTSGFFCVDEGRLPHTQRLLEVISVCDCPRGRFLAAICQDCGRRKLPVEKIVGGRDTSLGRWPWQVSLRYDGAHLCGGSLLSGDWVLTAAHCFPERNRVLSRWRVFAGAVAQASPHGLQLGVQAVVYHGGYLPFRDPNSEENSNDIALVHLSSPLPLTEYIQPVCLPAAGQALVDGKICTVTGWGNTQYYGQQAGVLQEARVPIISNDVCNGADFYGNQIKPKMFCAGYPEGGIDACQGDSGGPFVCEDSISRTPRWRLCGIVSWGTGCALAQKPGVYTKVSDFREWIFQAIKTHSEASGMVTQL", "assay": "Inhibition of recombinant C-terminal His10-tagged human Hepsin (R45 to […] residues) D161E/ R162K double mutant expressed in mouse NS0 cells assessed as decrease in HGF alpha chain formation at 1 uM incubated for 30 mins in presence of recombinant human pro-HGF by immunoblot method", "format": "cell-based", "outline": "(§1)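 Recombinant human Pro-HGF incubated with recombinant human hepsin plus inhibitor at 37°C for 30 min; processing analysed by immunoblot with an antibody recognizing Pro-HGF and the α and β chains.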"}, "[3]": {"molecular_target": "T1, Serine protease hepsin (Homo sapiens, UniProt P05981)", "T1 sequence (P05981 1-162 limits assumed)": "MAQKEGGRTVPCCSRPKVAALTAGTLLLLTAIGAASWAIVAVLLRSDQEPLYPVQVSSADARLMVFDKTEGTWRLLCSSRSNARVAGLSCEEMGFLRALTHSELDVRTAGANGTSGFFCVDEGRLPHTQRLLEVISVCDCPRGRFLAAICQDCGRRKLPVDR", "T1 sequence (P05981 163-417 limits assumed)": "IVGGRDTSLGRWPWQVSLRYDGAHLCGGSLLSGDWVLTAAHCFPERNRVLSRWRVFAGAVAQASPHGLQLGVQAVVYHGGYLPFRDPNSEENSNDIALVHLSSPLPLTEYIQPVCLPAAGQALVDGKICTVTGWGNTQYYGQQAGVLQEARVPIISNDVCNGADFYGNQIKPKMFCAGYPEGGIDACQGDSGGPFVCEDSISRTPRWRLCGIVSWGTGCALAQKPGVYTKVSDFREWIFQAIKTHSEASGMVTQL", "assay": "Inhibition of doxycycline induced hepsin-mediated conversion of Pro-HGF into active form in human MCF10A cells assessed as decrease in MET phosphorylation (Tyr1243/1245) at 1 to 10 uM preincubated for 30 mins followed by recombinant human pro-HGF addition measured after 30 mins by immunoblot method", "format": "cell-based", "outline": "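Dox-induced MCF10A-Indu20-hepsin cells given DMSO or inhibitor for 30 min, then 50 ng/mL recombinant human Pro-HGF; MET phosphorylation (Tyr1243/1245) detected by immunoblotting.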"}, "[4]": {"molecular_target": "T1, Serine protease hepsin", "assay": "Inhibition of doxycycline induced hepsin-mediated loss of desmosomal junctions in human MCF10A cells at 1 to 10 uM preincubated for 30 mins followed by doxycycline addition measured after 6 hrs by desmoglein 2 staining-based confocal immunofluorescence microscopic analysis", "format": "cell-based", "outline": "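MCF10A-Indu20-hepsin cells on coverslips pretreated 30 min with 1 or 10 µM compound or DMSO, then 100 ng/mL Dox for 6 h. Desmoglein 2 immunofluorescence: continuous pericellular staining scored positive, discontinuous or absent scored negative. Cells counted in 10 fields per treatment across three biological replicates; reported as percentages.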"}, "[5]": {"molecular_target": "T1, Serine protease hepsin", "assay": "Inhibition of hepsin-mediated conversion of Pro-HGF into active form in human HCC1937 cells assessed as decrease in MET phosphorylation at 1 uM preincubated for 30 mins followed by recombinant human pro-HGF addition measured after 30 mins by immunoblot method", "format": "cell-based", "outline": "(§2)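 Hs578T or HCC1937 breast cells incubated with DMSO or inhibitor, then 50 ng/mL recombinant human Pro-HGF added; MET pathway activation (phospho-MET) assessed by immunoblotting.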"}, "[6]": {"tested_on": "Serine protease hepsin (Homo sapiens), P05981 [D161E,R162K]", "assay": "Inhibition of recombinant C-terminal His10-tagged human Hepsin (R45 to […] residues) D161E/ R162K double mutant expressed in mouse NS0 cells assessed as decrease in HGF beta chain formation at 1 uM incubated for 30 mins in presence of recombinant human pro-HGF by immunoblot method", "format": "cell-based", "outline": "as §1"}, "[7]": {"molecular_target": "T1, Serine protease hepsin", "assay": "Inhibition of hepsin-mediated conversion of Pro-HGF into active form in human Hs578T cells assessed as decrease in MET phosphorylation at 1 uM preincubated for 30 mins followed by recombinant human pro-HGF addition measured after 30 mins by immunoblot method", "format": "cell-based", "outline": "as §2"}}, "note": "Active and inactive are the calls of the source. The rule behind the calls is not given here."}
{"smiles": "Cc1ccc(S(=O)(=O)N[C@@H](C(=O)Nc2ccc(C(=N)N)cc2)C2CCCCC2)cc1", "values": [{"measurement": "chromatographic logD", "setting": "[1]", "value": 1.3}]}
{"smiles": "Cc1ccc(S(=O)(=O)N[C@@H](C(=O)Nc2ccc(C(=N)N)cc2)c2ccccc2)cc1", "values": [{"measurement": "inhibition", "setting": "[2]", "value": "Active"}, {"measurement": "inhibition", "setting": "[3]", "value": "Active"}, {"measurement": "inhibition", "setting": "[4]", "value": "Active"}, {"measurement": "inhibition", "setting": "[5]", "value": "Active"}, {"measurement": "inhibition", "setting": "[6]", "value": "Active"}, {"measurement": "inhibition", "setting": "[7]", "value": "Active"}]}
